The results in this text go back to publication PMC2190579 (The Journal of Cell Biology, 2001).

The target in assay [1] is P2Y1R (F^119 ↦ R) (Meleagris gallopavo, UniProt P49652, F108R). As to the kind of experiment: Calcium mobilization. The class given is cell-based, turkey. The following applies: read-out: EC50 (for Ca^2+ mobilization); 1321N1 cells; mean ± SEM (n = 3). For orientation: Calcium flux is commonly read through the fluorescence of an indicator in the cells.
The target in assay [2] is P2Y1R (D^121 ↦ E) (Meleagris gallopavo, UniProt P49652, D110E). As to the kind of experiment: Calcium mobilization. The assay is classed as cell-based, turkey. The following applies: read-out: EC50 (for Ca^2+ mobilization); 1321N1 cells; mean ± SEM (n = 3).
The target of assay [3] is P2Y1R (wild-type) (Meleagris gallopavo, UniProt P49652). As to the kind of experiment: Calcium mobilization. The assay is classed as cell-based, turkey. The following applies: read-out: EC50 (for Ca^2+ mobilization); 1321N1 cells; mean ± SEM (n = 3).
The target of assay [4] is P2Y1R (D^116 ↦ E) (Meleagris gallopavo, UniProt P49652, D105E). As to the kind of experiment: Calcium mobilization. The assay is classed as cell-based, turkey. The following applies: read-out: EC50 (for Ca^2+ mobilization); 1321N1 cells; mean ± SEM (n = 3).
Assay [5] deals with P2Y2R (D^97 ↦ E), RGE mutant (Homo sapiens, UniProt P41231, D97E). Nature of the assay: Calcium mobilization. The assay is classed as cell-based. The following applies: 1321N1 cells.
The test system of assay [6] is P2Y2R (wild-type). Nature of the assay: Calcium mobilization. The assay is classed as cell-based, human.
Assay [7] deals with RGE mutant P2Y2R. As to the kind of experiment: ERK1/2 phosphorylation in 1321N1 transfectants. The assay is classed as cell-based, human. The following applies: 100 μM UTP after 30 min preincubation with 10 μM BAPTA-AM. The gist of the method: (§1)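 1321N1 astrocytoma cells stably expressing HA-tagged P2Y2R (retroviral pLXSN, G418-selected) were grown to 80% confluence and serum-starved 24 h at 37°C. They were preincubated 30 min with buffer or 10 μM BAPTA-AM, then given 100 μM UTP. Lysates were run on 7.5% SDS-PAGE and immunoblotted for phospho-p42/p44 ERK1/2. Chemiluminescence was quantitated and normalised by reprobing for total ERK1/2.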

Assay [8] has as its system RGE mutant P2Y2R. Nature of the assay: FAK phosphorylation in 1321N1 transfectants. The assay is classed as cell-based, human. The following applies: 1 mM UTP after 30 min preincubation with 10 μM BAPTA-AM. In a few lines: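 Serum-starved (24 h, 37°C) 1321N1 cells stably expressing HA-tagged P2Y2R constructs were preincubated 30 min with buffer or 10 μM BAPTA-AM, then stimulated with 1 mM UTP. Cells were lysed in RIPA buffer and FAK was immunoprecipitated. Tyrosine phosphorylation was detected by anti-phosphotyrosine immunoblot after 7.5% SDS-PAGE, with chemiluminescence read-out. Three to six experiments.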

The test system of assay [9] is wild-type P2Y2R. As to the kind of experiment: ERK1/2 phosphorylation in 1321N1 transfectants. The assay is classed as cell-based, human. The gist of the method: as §1
For assay [10], the system named is wild-type P2Y2R. As to the kind of experiment: FAK phosphorylation in 1321N1 transfectants. The class given is cell-based, human.
Assay [11] deals with K562 cells. As to the kind of experiment: Fluorescence-activated cell sorting of integrin surface expression. The class given is cell-based, human. The following applies: overnight treatment with 100 nM PDBu.
Assay [12] deals with wild-type P2Y2R. As to the kind of experiment: IP assay. The assay is classed as cell-based, human. The following applies: overnight treatment with peptide; not shown. In a few lines:
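Wild-type P2Y2R 1321N1 transfectants were labelled 24 h with 2 μCi [3H]inositol (20 Ci/mmol) in serum-free, inositol-free DME. Cells were washed and held 30 min at 37°C in 30 mM LiCl buffer, then stimulated 10 min with UTP. Extraction used ice-cold 10% perchloric acid with neutralisation. Inositol phosphates were separated on Dowex columns and counted by liquid scintillation.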

Assay [13] has as its system K562 erythroleukemia cells. Nature of the assay: Ligand-coated bead-binding assay. The class given is cell-based, human. The following applies: number of beads bound per 100 cells; 1 h at 37°C; mean ± SEM.
For assay [14], the target named is αVβ5 integrin (human (endogenous in K562)) (UniProt P06756). Nature of the assay: ligand-coated bead binding to cells.
For assay [15], the target named is αVβ3 integrin (human (endogenous in K562)) (UniProt P06756). As to the kind of experiment: ligand-coated bead binding to cells.
Setting [16] is: overnight (18 h) with 100 μM peptide, 10 nM UTP 5 min.
Where [17] appears, read: shorter incubation periods than overnight, not shown.
Where [18] appears, read: overnight (18 h) with 100 μM peptide, 1 μM UTP 5 min.

One may read the EC50 as the midpoint of the concentration-response curve.

Sequence of P2Y2R (D^97 ↦ E), RGE mutant (P41231 whole entry D97E): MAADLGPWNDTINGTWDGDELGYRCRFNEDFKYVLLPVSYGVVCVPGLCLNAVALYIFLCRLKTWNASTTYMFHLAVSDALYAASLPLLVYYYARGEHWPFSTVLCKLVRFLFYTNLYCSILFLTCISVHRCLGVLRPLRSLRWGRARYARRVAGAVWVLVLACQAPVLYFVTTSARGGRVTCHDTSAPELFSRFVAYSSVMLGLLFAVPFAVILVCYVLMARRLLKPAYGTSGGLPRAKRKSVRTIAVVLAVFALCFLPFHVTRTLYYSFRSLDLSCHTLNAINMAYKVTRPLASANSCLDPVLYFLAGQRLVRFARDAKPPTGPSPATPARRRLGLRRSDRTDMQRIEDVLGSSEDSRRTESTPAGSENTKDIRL
Sequence of P2Y1R (wild-type) (P49652 whole entry): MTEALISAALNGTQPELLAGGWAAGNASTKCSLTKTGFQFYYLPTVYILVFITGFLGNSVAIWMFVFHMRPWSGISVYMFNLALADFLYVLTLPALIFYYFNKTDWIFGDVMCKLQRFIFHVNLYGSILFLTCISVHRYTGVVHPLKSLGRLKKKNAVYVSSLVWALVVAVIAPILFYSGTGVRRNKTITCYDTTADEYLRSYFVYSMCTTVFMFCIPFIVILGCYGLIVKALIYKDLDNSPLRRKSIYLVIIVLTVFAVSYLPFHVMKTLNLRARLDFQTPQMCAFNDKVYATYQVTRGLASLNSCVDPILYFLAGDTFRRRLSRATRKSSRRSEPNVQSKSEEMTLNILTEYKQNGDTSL
Sequence of P2Y1R (D^116 ↦ E) (P49652 whole entry D105E): as the sequence (P49652 whole entry) above, with D105E counted along it
Sequence of P2Y1R (D^121 ↦ E) (P49652 whole entry D110E): as the sequence (P49652 whole entry) above, with D110E counted along it
Sequence of P2Y1R (F^119 ↦ R) (P49652 whole entry F108R): as the sequence (P49652 whole entry) above, with F108R counted along it
Sequence of αVβ3 integrin (human (endogenous in K562)) (P06756 31-1048, chain 1 of 2): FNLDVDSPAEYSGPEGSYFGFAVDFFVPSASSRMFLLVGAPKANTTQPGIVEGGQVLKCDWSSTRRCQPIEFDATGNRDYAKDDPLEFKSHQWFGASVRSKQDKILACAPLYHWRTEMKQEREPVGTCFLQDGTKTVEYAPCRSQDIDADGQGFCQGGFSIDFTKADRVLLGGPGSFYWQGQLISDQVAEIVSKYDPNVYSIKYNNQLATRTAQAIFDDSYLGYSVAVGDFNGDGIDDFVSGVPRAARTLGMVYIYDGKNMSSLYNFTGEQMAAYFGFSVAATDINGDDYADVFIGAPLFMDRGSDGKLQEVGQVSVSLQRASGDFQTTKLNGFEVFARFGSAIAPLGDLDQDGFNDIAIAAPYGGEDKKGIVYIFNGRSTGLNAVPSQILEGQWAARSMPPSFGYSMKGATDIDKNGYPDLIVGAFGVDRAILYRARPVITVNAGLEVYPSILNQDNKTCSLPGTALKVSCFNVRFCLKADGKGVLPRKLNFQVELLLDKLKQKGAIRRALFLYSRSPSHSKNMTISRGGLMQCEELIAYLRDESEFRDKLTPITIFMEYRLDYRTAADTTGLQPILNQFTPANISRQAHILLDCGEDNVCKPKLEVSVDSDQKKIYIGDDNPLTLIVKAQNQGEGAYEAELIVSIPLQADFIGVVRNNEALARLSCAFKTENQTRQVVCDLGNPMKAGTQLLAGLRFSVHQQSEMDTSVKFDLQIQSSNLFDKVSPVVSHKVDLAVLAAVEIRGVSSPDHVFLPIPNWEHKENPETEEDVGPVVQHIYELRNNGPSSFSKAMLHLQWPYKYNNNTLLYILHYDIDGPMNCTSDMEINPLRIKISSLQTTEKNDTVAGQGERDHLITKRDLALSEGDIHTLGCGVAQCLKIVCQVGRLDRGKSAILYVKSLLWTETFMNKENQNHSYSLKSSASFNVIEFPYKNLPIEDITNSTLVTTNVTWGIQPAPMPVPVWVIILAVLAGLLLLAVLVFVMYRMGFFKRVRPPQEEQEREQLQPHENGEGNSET
Sequence of αVβ3 integrin (human (endogenous in K562)) (P05106 27-788, chain 2 of 2, further chain): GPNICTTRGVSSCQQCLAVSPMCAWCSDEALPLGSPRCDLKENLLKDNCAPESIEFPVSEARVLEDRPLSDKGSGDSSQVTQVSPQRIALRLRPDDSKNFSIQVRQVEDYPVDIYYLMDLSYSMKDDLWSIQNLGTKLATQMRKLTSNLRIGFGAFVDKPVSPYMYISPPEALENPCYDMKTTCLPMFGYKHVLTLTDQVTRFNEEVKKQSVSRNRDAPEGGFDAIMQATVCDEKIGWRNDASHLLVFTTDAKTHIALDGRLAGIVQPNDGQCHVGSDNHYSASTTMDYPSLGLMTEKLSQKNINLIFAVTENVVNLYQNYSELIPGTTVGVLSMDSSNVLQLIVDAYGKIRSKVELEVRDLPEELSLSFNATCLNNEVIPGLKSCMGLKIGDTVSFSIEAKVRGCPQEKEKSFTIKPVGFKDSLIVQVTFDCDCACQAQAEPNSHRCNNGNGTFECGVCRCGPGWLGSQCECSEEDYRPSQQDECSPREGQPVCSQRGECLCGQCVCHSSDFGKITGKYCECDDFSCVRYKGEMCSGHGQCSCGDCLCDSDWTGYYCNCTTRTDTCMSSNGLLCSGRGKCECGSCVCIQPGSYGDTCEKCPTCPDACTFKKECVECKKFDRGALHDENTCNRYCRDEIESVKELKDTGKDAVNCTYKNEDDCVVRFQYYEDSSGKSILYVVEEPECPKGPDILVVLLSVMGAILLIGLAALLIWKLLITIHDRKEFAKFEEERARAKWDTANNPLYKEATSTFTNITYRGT
Sequence of αVβ5 integrin (human (endogenous in K562)) (P06756 31-1048, chain 1 of 2): as the sequence (P06756 31-1048, chain 1 of 2) above
Sequence of αVβ5 integrin (human (endogenous in K562)) (P18084 24-799, chain 2 of 2, further chain): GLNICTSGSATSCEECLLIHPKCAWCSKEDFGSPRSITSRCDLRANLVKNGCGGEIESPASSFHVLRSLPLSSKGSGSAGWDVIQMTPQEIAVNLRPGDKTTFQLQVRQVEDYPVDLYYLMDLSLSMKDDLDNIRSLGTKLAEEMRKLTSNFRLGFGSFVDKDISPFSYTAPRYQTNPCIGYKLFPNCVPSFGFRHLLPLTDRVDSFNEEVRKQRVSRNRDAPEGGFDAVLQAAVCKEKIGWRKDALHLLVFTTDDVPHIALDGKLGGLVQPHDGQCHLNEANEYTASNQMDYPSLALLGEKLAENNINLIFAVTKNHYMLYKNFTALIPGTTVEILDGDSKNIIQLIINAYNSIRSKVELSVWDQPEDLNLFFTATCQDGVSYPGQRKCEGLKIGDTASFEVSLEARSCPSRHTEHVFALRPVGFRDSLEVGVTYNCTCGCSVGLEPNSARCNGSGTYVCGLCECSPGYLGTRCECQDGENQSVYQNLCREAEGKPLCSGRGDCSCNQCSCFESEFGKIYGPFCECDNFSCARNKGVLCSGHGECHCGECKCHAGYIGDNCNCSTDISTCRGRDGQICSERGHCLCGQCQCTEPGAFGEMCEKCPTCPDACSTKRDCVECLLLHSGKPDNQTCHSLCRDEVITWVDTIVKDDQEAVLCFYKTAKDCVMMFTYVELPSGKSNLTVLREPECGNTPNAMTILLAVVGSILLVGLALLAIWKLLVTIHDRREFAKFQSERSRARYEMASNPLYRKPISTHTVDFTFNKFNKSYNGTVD

As for `Nc1ncnc2c1ncn2[C@@H]1O[C@H](COP(=O)(O)OP(=O)(O)O)[C@@H](O)[C@H]1O` [ADP], the EC50 stood at 2020 ± 270 nM in [1], 80 ± 10 nM in assay [2], 60 ± 10 nM in [3] and 60 ± 10 nM in assay [4].
On to `Nc1ncnc2c1ncn2[C@@H]1O[C@H](COP(=O)(O)OP(=O)(O)OP(=O)(O)O)[C@@H](O)[C@H]1O` [ATP], for which the EC50 in [5] (read-out: EC50 (for Ca^2+ mobilization), mean ± SEM (n = 3)) came out at 785000 ± 125000 nM; in assay [6] (read-out: EC50 (for Ca^2+ mobilization), 1321N1 cells, mean ± SEM (n = 3)), 850 ± 130 nM.
As for `O=C(O)CN(CC(=O)O)c1ccccc1OCCOc1ccccc1N(CC(=O)O)CC(=O)O` [BAPTA, 1,2-bis(2-aminophenoxy)ethane-N,N,N′,N′-tetraacetic acid], the entries for the “Effect on UTP-induced ERK1/2 phosphorylation” value in assay [7] and in [9] (100 μM UTP after 30 min preincubation with 10 μM BAPTA-AM) were “not affected” and “partially inhibited”, respectively. Also, the “Effect on UTP-induced FAK phosphorylation” value in [8] and in assay [10] (1 mM UTP after 30 min preincubation with 10 μM BAPTA-AM) was “inhibited” throughout.
Take `CCCC(=O)O[C@@H]1[C@@H](C)[C@@]2(O)[C@@H](C=C(CO)C[C@]3(O)C(=O)C(C)=C[C@@H]23)[C@@H]2C(C)(C)[C@]12OC(=O)CCC` [PDBu, phorbol dibutyrate]: the “Fluorescence intensity or percentage of cells stained by antiintegrin antibodies (α5, αVβ5, β3)” value in assay [11] is on record as “did not increase”.
Turning to RGDS, the “Effect on P2Y2R-mediated IP formation” value in assay [12] is listed as “not inhibited”. The “Effect on P2Y2R-mediated Ca^2+ mobilization” value in [6] (overnight treatment with peptide, not shown) was “not inhibited”. Further, the “Effect on P2Y2R-mediated ERK1/2 phosphorylation” value in assay [9] (setting [16]) is “inhibited”; in assay [9] (setting [17]), “did not cause inhibition”. In addition, the results for the “Effect on P2Y2R-mediated FAK phosphorylation” value in [10] (setting [18]) and in assay [10] (setting [17]) were “inhibited” and “did not cause inhibition”, respectively.
Consider RGES, for which, in assay [9] (setting [16]), the “Effect on P2Y2R-mediated ERK1/2 phosphorylation” value was “no effect”. In addition, the “Effect on P2Y2R-mediated FAK phosphorylation” value in assay [10] (setting [18]) is recorded as “no effect”.
For the molecule fibronectin, in [13], the “AI (adhesion index) of ligand-coated beads bound to K562 cells” value was 318 ± 14.
As for human vitronectin (ligand), the adhesion index (AI, beads bound per 100 K562 cells) (beads bound per 100 cells) in assay [14] and in assay [15] was 300 each time.
For the molecule pertussis toxin, the “Effect on Ca^2+ mobilization” value in [5] (200 ng/ml PTX overnight, 100 μM UTP) is listed as “insensitive”. Also, the “Inhibition of Ca^2+ mobilization” value in [6] (200 ng/ml PTX overnight, 1 μM UTP, 1321N1 cells) was found to be 30%.

B1: vitronectin: human vitronectin purchased from Calbiochem, coated on latex beads (protein, UniProt P04004 20-478, looked up)
Vitronectin: DQESCKGRCTEGFNVDKKCQCDELCSYYQSCCTDYTAECKPQVTRGDVFTMPEDEYTVYDDGEEKNNATVHEQVGGPSLTSDLQAQSKGNPEQTPVLKPEEEAPAPEVGASKPEGIDSRPETLHPGRPQPPAEEELCSGKPFDAFTDLKNGSLFAFRGQYCYELDEKAVRPGYPKLIRDVWGIEGPIDAAFTRINCQGKTYLFKGSQYWRFEDGVLDPDYPRNISDGFDGIPDNVDAALALPAHSYSGRERVYFFKGKQYWEYQFQHQPSQEECEGSSLSAVFEHFAMMQRDSWEDIFELLFWGRTSAGTRQPQFISRDWHGVPGQVDAAMAGRIYISGMAPRPSLAKKQRFRHRNRKGYRSQRGHSRGRNQNSRRPSRATWLSLFSSEESNLGANNYDDYRMDWLVPATCEPIQSVFFFSGDKYYRVNLRTRRVDTVDPPYPRSIAQYWLGCPAPGHL
modifications: coated on latex beads
B1: the “AI (adhesion index) of ligand-coated beads bound to K562 cells” value in [13] is 300 ± 28.
